From PubChem BioAssay
An excerpt weighted towards active compounds, which were near 2.9% of everything screened.
E-sel inducer: E-selectin induction on HUVECs; AID 686992; HUVEC E-selectin immunofluorescence imaging; normalized: neutral wells 0, TNF-alpha wells 100; activation, % at 7.58 µM; P16581; hit rate 0.37% among 260,000;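 active = mean E-selectin-positive cell signal at least 10% of the positive control, reached in at least 60% of replicates, without over 20% cell loss; inconclusive = no rule given, readout overlaps actives, possibly toxicity-flagged; inactive = the rest, including those meeting only one limit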
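System: HUVEC / Compound: single concentration / Signal: immunofluorescence imaging / Read-out: percent E-selectin-positive cells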
SIRT5 inh: inhibitors of human sirtuin-5 desuccinylase | Purified SirT5, succinyl-peptide AMC, trypsin-coupled fluorescence | hit rate 1.1% among 330,000 | inhibition, % at 15 µM | Q9NXA8; in the data active = inhibition above about 15%; inconclusive = no clear call, values can overlap the other calls
Target sequence (Q9NXA8 whole entry, looked up): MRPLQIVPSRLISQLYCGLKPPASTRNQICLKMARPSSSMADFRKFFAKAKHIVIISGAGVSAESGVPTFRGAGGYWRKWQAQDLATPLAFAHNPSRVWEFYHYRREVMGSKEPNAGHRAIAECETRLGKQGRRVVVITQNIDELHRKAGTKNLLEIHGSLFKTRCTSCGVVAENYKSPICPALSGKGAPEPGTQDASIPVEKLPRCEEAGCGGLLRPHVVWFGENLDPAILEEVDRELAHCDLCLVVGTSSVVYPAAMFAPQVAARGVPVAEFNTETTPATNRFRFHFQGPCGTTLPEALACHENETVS
DENV2 CPE rescue: inhibitors of DENV2 cytopathic effect; DENV2-infected cells, cytopathic effect rescue, plate reader; CPE inhibition, % at 9.99 µM; hit rate 1.7% among 350,000; in the data active = CPE inhibition above about 20%, passing the limit was not always enough; inconclusive = no clear call, values can overlap the other calls; tested in BHK-21 cells;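 also: 0% = median of neutral control wells and 100% = median of positive control wells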
* marks the source's active call; other numbers are inactive results; u = inconclusive; x = not tested or not shown; ! = a repeat was not active.

SMILES | E-sel inducer | SIRT5 inh | DENV2 CPE rescue
O=C1CSC(=S)N1N=C1CCCCCC1 | x | x | -10
C[C@@H]1CN([C@@H](C)CO)S(=O)(=O)c2ccc(-c3cccc(F)c3)cc2O[C@@H]1CN(C)S(=O)(=O)c1ccc(F)cc1 | 0 | 17* | 12
O=[N+]([O-])c1ccccc1/C=C/CN1CCN(Cc2ccc3c(c2)OCO3)CC1 | x | 5 | 47*
O=C(c1ccccn1)N1CC(=O)N2[C@H](CO)[C@@H](c3ccc(C#Cc4ccccc4)cc3)[C@@H]2C1 | 0 | -2 | 52*
CC(C)NC(=O)N(C)C[C@@H]1OCc2cnnn2CCCC(=O)N([C@@H](C)CO)C[C@H]1C | 0 | 26*! | 16
CCN1[C@@H]2c3ccc(-c4ccc(OC)cc4)c(=O)n3C[C@H]1[C@H](CO)[C@H]2C(=O)NCC1CC1 | 0 | -38 | 16
Cc1cccc(C(=O)O/N=C(\c2ccccc2)c2cccnc2)c1 | x | -3 | 1
COC(=O)Cc1cc(=O)n(-c2nc3ccccc3[nH]2)[nH]1 | x | 4 | -4
O=C(CN1CCN(S(=O)(=O)c2ccccc2F)CC1)NC1CCCC1 | 0 | -7 | 22*
CCCCCC(=O)Nc1cc(S(=O)(=O)N2CCCCC2)ccc1N1CCCCC1 | -2 | -4 | -10
COc1cc2c3c(c1OC)-c1cc4c(cc1CC3(C#N)N(C(=O)c1ccccc1)CC2)OCO4 (stereo not drawn) | 0 | x | 0
C[C@H](CO)N1C[C@H](C)[C@H](CN(C)C(=O)c2ccc(F)cc2)Oc2ncc(C#CCN(C)C)cc2C1=O | 0 | 2 | 35*
CCCCNc1nc(N)ncc1[N+](=O)[O-] | 1 | 30* | -3
CC(C)C(NC(=O)OCc1ccccc1)C(=O)OCC(=O)NC1CC1 (stereo not drawn) | x | -3 | 15
COc1ccc(S(=O)(=O)N(C)C[C@@H]2Oc3ccc(NC(=O)CCC(F)(F)F)cc3CC(=O)N([C@@H](C)CO)C[C@@H]2C)cc1 | -1 | 0 | 42*
Cn1cnc(CCNC(=O)C[C@@H]2CC[C@@H]3[C@H](COC[C@@H](O)CN3C(=O)Nc3ccc(Cl)cc3)O2)c1 | 0 | 19* | -3
C[C@@H]1CCCCO[C@H](CN(C)S(=O)(=O)c2ccccc2)[C@@H](C)CN([C@H](C)CO)C(=O)c2cc(NC(=O)Nc3ccc4c(c3)OCO4)ccc2O1 | 0 | -1 | 91*
COc1ccc(-c2nc3ccc([N+](=O)[O-])cc3[nH]2)cc1 | -2 | 0 | -7
CS(=O)(=O)c1ccccc1C(=O)Nc1ccc(-c2nc3ccccc3o2)cc1 | x | -3 | u
C=C[C@]1(C)C=C2C(=O)C[C@H]3C(C)(C)CCC[C@]3(C(=O)O)[C@@]2(O)CC1 | 0 | x | 1
Cc1ccc(Nc2nc(/N=C/NO)n[nH]2)cc1C | x | -2 | -5
O=C(C[C@@H]1C=C[C@@H](NS(=O)(=O)c2ccc(F)cc2)[C@H](CO)O1)NCc1ccc(Cl)c(Cl)c1 | 0 | -7 | 0
Cc1ccc(S(=O)(=O)NCC(=O)N(CC(=O)NCc2ccco2)Cc2ccco2)cc1 | 5 | -2 | x
CCCn1c(-c2ccc[nH]c2=O)nc2cc(C)c(C)cc21 | x | -13 | 25*
C[C@H](CO)N1C[C@H](C)[C@H](CN(C)Cc2ccc(-c3ccccc3)cc2)Oc2ccc(NS(=O)(=O)c3cccs3)cc2CC1=O | 0 | 8 | 51*
SMILES | E-sel inducer | SIRT5 inh | DENV2 CPE rescue
COc1ccc(-n2c(Cc3cccn3C)nnc2SCC(=O)Nc2cccc(C)c2C)cc1 | 0 | -3 | -2
Cc1ccc(NC(=O)C2CCCN(C(=O)c3ccc(Cl)cc3)C2)cc1S(=O)(=O)N1CCOCC1 (stereo not drawn) | -2 | -3 | -13
C[C@@H]1CCCCO[C@@H](CN(C)C(=O)Nc2ccc(C(F)(F)F)cc2)[C@H](C)CN([C@@H](C)CO)C(=O)c2cc(NS(=O)(=O)c3ccc(Cl)cc3)ccc2O1 | 0 | 19* | -1
C[C@H]1CN([C@@H](C)CO)S(=O)(=O)c2ccc(C#Cc3ccccc3)cc2O[C@@H]1CN(C)C(=O)c1ccccn1 | 0 | 5 | 8
O=C1CC(N2CCC(c3nc4ccccc4[nH]3)CC2)C(=O)N1c1ccccc1F (stereo not drawn) | x | 18* | 5
Cc1ccc(S(=O)(=O)NCCC(=O)OCC(=O)N(Cc2ccccc2)C(C)(C)C)cc1 | -2 | -4 | 12
CC(C)CC#Cc1ccc2c(c1)O[C@H](CN(C)C(=O)C1CCC1)[C@@H](C)CN([C@@H](C)CO)S2(=O)=O | 6 | 6 | -13
CC(=O)CSc1nnc2cc(C)c3ccccc3n12 | 0 | 2 | u
CC(OC(=O)/C=C/c1cccc(Cl)c1)C(=O)NC1CCCCC1C (stereo not drawn) | 2 | -2 | 91*
C[C@@H]1C=C(C(=O)N2CCN(Cc3ccc4c(c3)OCO4)CC2)O[C@H](OCCCCO)C1 | 0 | x | 21*
C[C@@H]1CN([C@@H](C)CO)C(=O)c2cccc(NC(=O)CCCCCC(=O)Nc3ccccc3N)c2O[C@@H]1CN(C)Cc1ccc(Cl)c(Cl)c1 | -3 | 4 | -6
COc1ccc(N(CC(=O)N/N=C(\C)c2cccs2)S(=O)(=O)c2ccccc2)cc1Cl | x | -2 | -3
Cc1cc(C)c2c(c1)NC(C(=O)O)C1CC=CC21 (stereo not drawn) | x | 18* | 2
O=C(COC(=O)Cn1cnc2ccccc2c1=O)Nc1ccc(Cl)c(C(F)(F)F)c1 | x | -6 | -7
CC(=O)Nc1cncc(-c2cccc(C(=O)NCCN(C)C)c2)n1 | 0 | 4 | 2
COc1ccc(Br)c(C(=O)OCC(=O)NC2CC2)c1 | 1 | -4 | 4
Cc1c(C#N)c(O)n(CCO)c(=O)c1N=Nc1ccc(S(N)(=O)=O)cc1 | 0 | 4 | 45*
COCC(=O)N(C)C[C@H]1Oc2ncc(C#Cc3ccccc3OC)cc2C(=O)N([C@H](C)CO)C[C@@H]1C | 0 | x | 15
Cc1cc(C)nc(N/N=C/c2ccccc2OCc2cccc(Br)c2)n1 | x | 13 | -5
O=C(CCCOc1ccc(Cl)cc1Cl)NCCc1nnc2ccccn12 | 0 | 0 | -2
